Assay results as given in the EternaBench riboswitch data.

System: MS2 coat protein
Test: apparent Kd, MS2 coat protein; higher = weaker binding; RNA-MaP array; FMN 200 µM where present
In short: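 The apparent Kd is reported as the median of filtered per-cluster binding-curve fits. To get these curves, designs transcribed by stalled E. coli RNA polymerase on Illumina sequencing-chip clusters were titrated with SNAP-549-labelled MS2 coat protein from 0.7 or 1.5 nM, doubling to 3 µM. Titrations were run without and then with constant ligand in 100 mM Tris-HCl pH 7.5, 80 mM KCl, 4 mM MgCl2, BSA, DTT, yeast tRNA and Tween-20, and green signal was normalised to red-channel RNA signal and control-cluster median Fmax.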

[1] = designed as: OFF switch for flavin mononucleotide, no ligand
[2] = ligand present: flavin mononucleotide, designed as: OFF switch for flavin mononucleotide
[3] = designed as: ON switch for flavin mononucleotide, no ligand
[4] = ligand present: flavin mononucleotide, designed as: ON switch for flavin mononucleotide

Row | Sequence | apparent Kd [1] | apparent Kd [2] | apparent Kd [3] | apparent Kd [4]
1 | UCAGGCUUCGAGAAGGACAUGAGGAUCACCCAUGUGCGUGUGAAGCAGCCGUGAGGCUGCAUCAUGUAGGAUAUCGGAGUCUGU | 0.0924 µM | 0.554 µM | – | –
2 | AUAUUGUGAGGAUAUGAACUUAGUAUCGAAAGAUACUAAGAUCAGAAGGCACAUGAGGAUCACCCAUGUUUCUC | 0.0775 µM | 0.402 µM | – | –
3 | GACUGAUUACAGAAGGUGUAAGACAUGAGGAUCACCCAUGUGUAAAAGGGUAUAUUUGAAUAUAACAAGGAUAUGUUUUAAUCA | – | – | 0.0751 µM | 0.0493 µM
4 | ACUGAAGUCACAGGAUAUCAUAUGCCGGCACAUUGAGAAGGGUGACUGGGCUACAUGAGGAUCACCCAUGUGCCGUCGUAACAA | – | – | 0.0298 µM | 0.0369 µM
5 | CGGGAGGAAGGAUAUACACGGCCUCCUAGAAUAAAUCCUGGACAUGAGGAUCACCCAUGUAGAAGGUCCACCGA | 0.0189 µM | 0.0244 µM | – | –
6 | UGACUUAUAUAGAAGGGUAUGUGGGAAUUACAUGAGGAUCACCCAUGUUUUAUAGGAUAUGUAUAUAGUUUUUAAUCAAGUUUA | 0.0463 µM | 0.0377 µM | – | –
7 | AAACAUGUCCGAGGAUAUCUGGAAACAUUUUCAAGAGAAGGCGGACAUGAGGAUCACCCAUGUCUCACCUCAUCAAAUCCAAGU | 0.00824 µM | 0.0302 µM | – | –
8 | UGAGCCUCGUGAGGAUAUACAUGAGGAUCACCCAUGUAGUAAAGUGAACGGAGGAAACUCCGAAUGUAGAAGGCACGAGGCUCA | 0.0132 µM | 0.0858 µM | – | –
9 | CCACGUCACAUUAACAUGAGGAUCACCCAUGUCUCUUGACAUGAGGAUAUGGAUCCUAAUUGGAUCCAGAAGGCAUGGACGUGG | – | – | 1.37 µM | 0.0998 µM
10 | AUUAAUUAAUUAAUACAUGAGGAUCACCCAUGUAAUAAGAUCAAGGAUAUCAGCUCGAUUAGAGCUGAGAAGGUGAUCACAUGU | – | – | 0.772 µM | 0.223 µM
11 | GUAGCAUAAUCAGGAUAUUCAGCGAAUAGAUAGACAUGAGGAUCACCCAUGUGGCGAAAGCCUAGGGAGAAGGGAUAAUGCUAC | – | – | 0.2 µM | 0.0358 µM
12 | UGAAAUAGAGGAUAUACAUGAGGAUCACCCAUGUGAUCCUCCGGAGUAGGCCGUUUAUGUAGAAGGCUGAUGAA | 0.0489 µM | 0.0483 µM | – | –
13 | UUAAUUAUACAAGGAUAUCUAUUGUAGUUUCGACUAACAUGAGGAUCACCCAUGUAAAUAUGUUAAGAGAAGGUGUAUUUUAAA | – | – | 0.0455 µM | 0.0303 µM
14 | CAGGUGUUAGGAUAUCGGAGGUUGAGGCAGACGGGAAUAUUCGAGAAGGAACAUGAGGAUCACCCAUGUAGUAG | 0.0228 µM | 0.0248 µM | – | –
15 | UAGGAGCAAGGAUAUACGAGGAUAUGGUAGUUUGUAGAGUGACAUGAGGAUCACCCAUGUAGAAGGUGCGUGUG | 0.123 µM | 0.0997 µM | – | –
16 | CUAUUGCGAGGAUAUGAUUUAAAUAACAUGAGGAUCACCCAUGUUUUUACGUUGUUAUGUUCAGAAGGCGUAUUGU | 0.0401 µM | 0.0263 µM | – | –
17 | UAUAUAUAGUAAGGAUAUGUAUUCAUUUUAUAAACAGAAGGUACUGACAUGAGGAUCACCCAUGUUUUAGUGUGGGCAUGUAGA | 0.0815 µM | 0.132 µM | – | –
18 | AAGAAGUGAGGAUAUCCUGCUCGUCACUUGCGUGAUGAGUAGGAGAAGGCACAUGAGGAUCACCCAUGUAAAGA | 0.0374 µM | 0.0416 µM | – | –
19 | AAAUCGUCAGGAUAUGCUAGUAAAUGUUACAUUUCUUCAUAGCAGAAGGGACAUGAGGAUCACCCAUGUAAGUC | 0.0337 µM | 0.0456 µM | – | –
20 | CAGUACUGAGGAUAUACAUGAGGAUCACCCAUGUGCUUUAGCUAGGAUACUAGCACCAGUAGAAGGCAGUACUG | 0.0106 µM | 0.0238 µM | – | –
21 | CAACUCGGAGGAUAUAGCUGUUCUAACAUGAGGAUCACCCAUGUGCAGUUCCUUGUUAGGCUAGAAGGCCGGUAUA | 0.0406 µM | 0.0991 µM | – | –

Row | Sequence | apparent Kd [1] | apparent Kd [2] | apparent Kd [3] | apparent Kd [4]
22 | UGUCGGAGCAGAGGAUAUUACAUGAGGAUCACCCAUGUAUGAACCAAUAGCUGGAAACAGCAAUAUAAGAAGGCUGCUCCGACA | 0.00559 µM | 0.00548 µM | – | –
23 | AUUAUUUACAUAGGAUAUUGUUACAUGAGGAUCACCCAUGUUAUUUGGGAAUUAGGAAUAUUUUACAAGAAGGAUGUUGUUACA | – | – | 0.0874 µM | 0.067 µM
24 | GAGCUGACAAUAAAUAACUCAAAUACAUGAGGAUCACCCAUGUAGGAUAUGCAGUGGAAUACACUGCAGAAGGACAUAGUCAGC | 0.0134 µM | 0.0218 µM | – | –
25 | UUGGACGUCGUGGGAUAUGUAGGAUAUUCCUACAUGAGGAUCACCCAUGUUGACAUGGAAGAAGGACAGAAGGACGAUGUCCAU | – | – | 0.152 µM | 0.00555 µM
26 | CCUAAACAUGAGGAUCACCCAUGUCAGGAUAUGGACCGUCUGGUGAAAUUCAGCUGGACCAGAAGGGACGUGGA | 0.0322 µM | 0.0455 µM | – | –
27 | UGCUAACUGUAGAAGGGUGACAUGAGGAUCACCCAUGUGCACGCGCGAUUUACGGCGCGCGUGCCACAGGAUAUACAGUCGAGU | – | – | 0.0283 µM | 0.0544 µM
28 | AAGGUACGAGGAUAUACAUAGAUACAGACACAUGUUCAAGUACAUGAGGAUCACCCAUGUAGAAGGCGUAUAUA | 0.0387 µM | 0.16 µM | – | –
29 | CACGAAGGAGGAUAUAUUAAGGCAGAUCCUAUACAUCGGUUACAUGAGGAUCACCCAUGUAGAAGGCCUACAAA | 0.049 µM | 0.185 µM | – | –
30 | UACUUGUUAGGAUAUCUUACAUUUGCAUUAUAGCAACUAUUGGAGAAGGGACAUGAGGAUCACCCAUGUUUGGU | 0.0399 µM | 0.0482 µM | – | –
31 | AGUACUACAGGAUAUACAUGAGUGAUACUCAUAUACCUACUACAUGAGGAUCACCCAUGUAGAAGGGUAGUACA | 0.0149 µM | 0.0117 µM | – | –
32 | GGAGGACGAAACAUGAGGAUCACCCAUGUGUUAUAAUUAAUAUAGGAUAUGUUUAUACUUUUUGGGCAGAAGGAUGAUAAUGUU | – | – | 0.0222 µM | 0.0197 µM
33 | ACGAACCUAGGAUAUACAUGAGGAUCACCCAUGUACUACUAUCCAUGAAUGACCCUCGGUAGAAGGAGGAUCAA | 0.0181 µM | 0.0215 µM | – | –
34 | GCAUACUAAGGAUAUACAUGAGGAUCACCCAUGUUGCCAAAUGGCAGCAUCACCUGGAGUAGAAGGUAGAUGUA | 0.035 µM | 0.0333 µM | – | –
35 | CAGUACUGAGGAUAUACAUGAGGAUCACCCAUGUGCUUUAGCUAGGAUACUAGCAUCAGUAGAAGGCAGUACUG | 0.0128 µM | 0.0294 µM | – | –
36 | UGGUACUACGGAGGAUAUCAUGUAUAUACAUGAGGAUCACCCAUGUCGUACGAGAGUACGGAGAUUGAGAAGGCCGUAGUACCU | – | – | 0.0387 µM | 0.0162 µM
37 | GUAGCAUACCGAGGAUAUUCAUACCGGAAACGGACAUGAGGAUCACCCAUGUGGCUAAUGCCUUGGGAGAAGGCGGAAUGCUAC | – | – | 0.568 µM | 0.0217 µM
38 | UUGGACGUCGUAGGAUAUGUAGGAUAUUCCUACAUGAGGAUCACCCAUGUUUACAUGGAAGAAGGACAGAAGGACGAUGUCCAU | – | – | 1.32 µM | 0.0145 µM
39 | AUAAAUAAGGAGGAUAUCGUAUCGGAAACGAUACGAGAAGGUCUAACAUGAGGAUCACCCAUGUUCCUCAAUAA | 0.0377 µM | 0.0585 µM | – | –
40 | CUUCGUAUAGAGGAUAUAGGUUACUGCGGUAUCCUAGAAGGCUGUACAUGAGGAUCACCCAUGUACUUCAGAUC | 0.0139 µM | 0.0182 µM | – | –
41 | UGUGCUGAAGGAUAUGCGUAAGCUCGGUGACGAGCAGGUCUACAUGAGGAUCACCCAUGUAGAAGGUCAGUACU | 0.0158 µM | 0.016 µM | – | –
42 | UUACAGUGCGGGUAGGAUAUGUAGGGUGGUACAUGAGGAUCACCCAUGUAUCCACCCUUCGACCGGCAGAAGGGCCUGUCACUAC | – | – | 0.0171 µM | 0.0205 µM
